From paper PMC10416317 (Journal of medicinal chemistry, 2023)

What was measured:
acute kidney injury = experiment: Ischemia/reperfusion-induced AKI model in mice; assay type: in vivo; conditions: mouse I/R AKI
AKR1B1 [1] = molecular target: AKR1B1 (Mus musculus, UniProt P45376); experiment: Methylglyoxylate-metabolizing; assay type: in vivo; conditions: i.p. 120 mg/kg, 18h
SCoR2 [2] = molecular target: T1, SCoR2 (Mus musculus, UniProt Q9JII6); assay type: in vivo; conditions: i.p. 120 mg/kg, 18h
T1 sequence (Q9JII6 1-325): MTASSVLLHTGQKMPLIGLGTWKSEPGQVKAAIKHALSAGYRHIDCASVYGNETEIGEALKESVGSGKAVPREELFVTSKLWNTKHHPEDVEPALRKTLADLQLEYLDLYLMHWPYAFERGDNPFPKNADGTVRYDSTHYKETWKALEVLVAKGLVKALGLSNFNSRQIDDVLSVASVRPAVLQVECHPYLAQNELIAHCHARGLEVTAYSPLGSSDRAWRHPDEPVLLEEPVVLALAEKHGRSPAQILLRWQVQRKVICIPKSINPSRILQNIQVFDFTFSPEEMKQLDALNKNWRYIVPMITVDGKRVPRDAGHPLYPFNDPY
Procedure, shortened: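 Mice received test compound 120 mg/kg i.p. (vehicle DMSO); liver, lung, heart, brain and spleen were harvested 18 h later. Tissues were homogenized in 50 mM phosphate pH 7.0, 150 mM NaCl, 100 μM EDTA/DTPA, clarified at 20,000xg, 4°C, and protein measured by BCA. Lysate started reactions with 200 μM SNO-CoA and 100 μM NADPH in phosphate/EDTA/DTPA buffer; 2 min; triplicate; n≥3.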

SCoR2 [3] = molecular target: T1, SCoR2; experiment: SNO-CoA-metabolizing activity in kidneys of treated mice; assay type: in vivo
Procedure, shortened: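 Mice got test compound i.p. with DMSO vehicle or were fed compound-containing diet; SCoR2-knockout mice served as comparators. Kidneys were taken 18 h after a single 20–120 mg/kg dose, or 24 h after I/R surgery done 18 h post-dose. Tissue was homogenized in 50 mM phosphate pH 7.0, 150 mM NaCl, 100 μM EDTA/DTPA, then clarified (20,000xg, 4°C) and BCA-normalized. Lysate started reactions with 200 μM SNO-CoA and 100 μM NADPH; 2 min, triplicate.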

AKR1B1 [4] = molecular target: AKR1B1 (Homo sapiens, UniProt P15121); experiment: Inhibition of methylglyoxylate-metabolizing activity of purified AKR1B1; assay type: biochemical; conditions: ratio of IC50 values
SCoR2 [5] = molecular target: T2, SCoR2 (Homo sapiens, UniProt P14550); experiment: Differential scanning fluorimetry; assay type: binding; conditions: 5 μM SCoR2, 250 μM compound; SCoR2 alone 48.3 (buffer), 48.0 (1% DMSO)
T2 sequence (P14550 1-325): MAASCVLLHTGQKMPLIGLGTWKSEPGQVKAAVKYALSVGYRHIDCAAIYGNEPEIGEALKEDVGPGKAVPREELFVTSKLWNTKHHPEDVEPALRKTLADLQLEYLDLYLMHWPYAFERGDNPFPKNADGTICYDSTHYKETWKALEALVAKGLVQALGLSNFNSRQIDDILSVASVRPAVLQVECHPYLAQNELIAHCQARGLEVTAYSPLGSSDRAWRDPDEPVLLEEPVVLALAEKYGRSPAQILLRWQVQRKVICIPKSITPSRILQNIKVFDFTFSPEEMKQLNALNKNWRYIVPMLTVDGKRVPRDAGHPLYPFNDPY

SCoR2 (AKR1A1) = molecular target: T3, SCoR2 (AKR1A1) (Homo sapiens, UniProt P14550); experiment: Inhibition of DL-glyceraldehyde-metabolizing activity of purified SCoR2; assay type: biochemical; conditions: DL-glyceraldehyde as substrate, in vitro
T3 sequence (P14550 1-325): T2 sequence (P14550 1-325)
Procedure, shortened: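 Initial screen with recombinant human SCoR2 (C-terminal His tag, expressed in E. coli, Ni-NTA purified). The 1 ml cuvette held 20 nM SCoR2, 3 mM DL-glyceraldehyde and varying inhibitor in 50 mM phosphate pH 7.0. NADPH (100 μM) started the reaction, which ran 2 min. NADPH consumption slope was read spectrophotometrically and IC50 was obtained by curve fitting.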

[6] = diet with 125 mg/kg diet for 3 weeks or 12 weeks
[7] = 20 mg/kg i.p. 18 h before surgery, 24 h post-surgery

Q: With `O=C1NC(=O)C2(N1)c1ccccc1-c1ccc(C3CC3)cc12` (centres unmarked) [5-1] as the molecule, how does the “Protection against AKI” value (acute kidney injury; 120 mg/kg i.p. 18 h before surgery) read?
A: The value was “protected against AKI”.

Q: What about the “Activity of kidney AKR1B1” value (AKR1B1 [1]) of the same molecule?
A: The value was “did not inhibit”.

Q: And the “Activity of SCoR2 in brain” value (SCoR2 [2])?
A: The value was “not in brain”.

Q: And the “Activity of SCoR2 in heart” value (SCoR2 [2])?
A: The value was “inhibited”.

Q: And the “Activity of SCoR2 in liver” value (SCoR2 [2])?
A: Its value is “inhibited”.

Q: What about the “Activity of SCoR2 in lung” value (SCoR2 [2]) of the same molecule?
A: The value was “inhibited”.

Q: What about the “Activity of SCoR2 in spleen” value (SCoR2 [2]) of the same molecule?
A: The value was “inhibited”.

Q: Which “SNO-CoA-metabolic activity in kidneys following AKI” value (SCoR2 [3]; 20 mg/kg i.p. 18 h before AKI surgery, 24 h post-surgery) does the source give for `O=C1NC(=O)C2(N1)c1cc(F)ccc1-c1ccc(F)cc12` [Imirestat, imirestat] here?
A: The value was “strongly inhibited”.

Q: And the “SCoR2 activity in the kidney on drug diet” value (SCoR2 [3]; [6])?
A: Its value is “potently inhibited”.

Q: And the “Protection against AKI” value (acute kidney injury; 20 mg/kg i.p. 18 h before surgery)?
A: The value was “does not protect against AKI”.

Q: What about the “Blood urea nitrogen (BUN) vs DMSO-treated mice” value (acute kidney injury; [7]) of the same molecule?
A: The value was “the same”.

Q: What about the “Serum creatinine vs DMSO-treated mice” value (acute kidney injury; [7]) of the same molecule?
A: Its value is “the same”.

Q: And the “Protection against AKI” value (acute kidney injury; [6])?
A: The value was “did not show protection against AKI”.

Q: And the “Times more potent at AKR1B1 (vs SCoR2)” value (AKR1B1 [4])?
A: The value was 1.2.

Q: Which “Melting temperature (Tm) of SCoR2, compound alone” value (SCoR2 [5]) does the source give for `NC(=O)C1=CN([C@@H]2O[C@H](COP(=O)(O)OP(=O)(O)OC[C@H]3O[C@@H](n4cnc5c(N)ncnc54)[C@H](OP(=O)(O)O)[C@@H]3O)[C@@H](O)[C@H]2O)C=CC1` [NADPH] here?
A: Its value is 51.4 °C.

Q: For `O=C1NC(=O)C2(N1)c1ccccc1-c1ccccc12` [compound 2], which “Inhibition of SCoR2 / potency at SCoR2 (in words)” value (SCoR2 (AKR1A1)) is on record?
A: The value was “less potent”.

Q: With `CC(/C=C1\SC(=S)N(CC(=O)O)C1=O)=C\c1ccccc1` [epalrestat, reference compound] as the molecule, how does the “Inhibition of SCoR2 / potency at SCoR2 (in words)” value (SCoR2 (AKR1A1)) read?
A: Its value is “inhibit”.
